Data: ChEMBL document CHEMBL3865821, “Amino substituted benzimidazo[1,2-a]quinolines: Antiproliferative potency, 3D QSAR study and DNA binding properties” (Eur J Med Chem, 2016)
The source made the active and inactive calls. No cut-off for these calls is given here.

Key:
[1] = Antiproliferative activity against human H460 cells after 72 hrs by MTT assay; format: functional, cell-based; conditions: NCI-H460, 72 h
Outline: (§1)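 Tumour cells were grown as monolayers in DMEM with 10 % FBS, 2 mM L-glutamine, penicillin and streptomycin at 37 °C under 5 % CO₂. They were seeded at 3×10^4 cells/mL (HCT 116, H460) or 5×10^4 cells/mL (MCF-7). Tenfold dilutions from 10^-8 to 10^-4 M were applied for 72 h, followed by MTT read at 570 nm. IC50 came from linear regression of percentage growth; at least two experiments, quadruplicate points.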

[2] = Antiproliferative activity against human MCF7 cells after 72 hrs by MTT assay; format: functional, cell-based; conditions: MCF7, 72 h
Outline: as §1, with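 “CO₂.” for “CO₂. They were seeded at 3×10^4 cells/mL (HCT 116, H460) or 5×10^4 cells/mL (MCF-7).”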

[3] = Binding affinity to duplex calf thymus DNA assessed as change in melting temperature at drug/DNA ratio of 0.5 by spectrophotometric analysis
Outline: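 Calf-thymus DNA at 20 μM was heated with or without compound at 10 or 20 μM (drug/base-pair ratio 0.5 or 1) in BPE buffer (6 mM Na₂HPO₄, 2 mM NaH₂PO₄, 1 mM EDTA, pH 7.1). A260 was read every minute from 20 to 100 °C, rising 1 °C per min, and ΔTm was derived.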

[4] = Antiproliferative activity against human HCT116 cells after 72 hrs by MTT assay; format: functional, cell-based; conditions: HCT-116, 72 h
Outline: as §1, with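 “CO₂.” for “CO₂. They were seeded at 3×10^4 cells/mL (HCT 116, H460) or 5×10^4 cells/mL (MCF-7).”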

[5] = molecular target: T1, DNA topoisomerase 1 (Homo sapiens) (UniProt P11387); assay: Poison activity at human DNA topoisomerase 1 assessed as increase in intensity of nicked form of DNA at 100 uM using pUC19 supercoiled plasmid DNA as substrate preincubated for 15 mins followed by DNA topoisomerase 1 addition measured after 30 mins by agarose gel electrophoresis
T1 sequence (whole entry): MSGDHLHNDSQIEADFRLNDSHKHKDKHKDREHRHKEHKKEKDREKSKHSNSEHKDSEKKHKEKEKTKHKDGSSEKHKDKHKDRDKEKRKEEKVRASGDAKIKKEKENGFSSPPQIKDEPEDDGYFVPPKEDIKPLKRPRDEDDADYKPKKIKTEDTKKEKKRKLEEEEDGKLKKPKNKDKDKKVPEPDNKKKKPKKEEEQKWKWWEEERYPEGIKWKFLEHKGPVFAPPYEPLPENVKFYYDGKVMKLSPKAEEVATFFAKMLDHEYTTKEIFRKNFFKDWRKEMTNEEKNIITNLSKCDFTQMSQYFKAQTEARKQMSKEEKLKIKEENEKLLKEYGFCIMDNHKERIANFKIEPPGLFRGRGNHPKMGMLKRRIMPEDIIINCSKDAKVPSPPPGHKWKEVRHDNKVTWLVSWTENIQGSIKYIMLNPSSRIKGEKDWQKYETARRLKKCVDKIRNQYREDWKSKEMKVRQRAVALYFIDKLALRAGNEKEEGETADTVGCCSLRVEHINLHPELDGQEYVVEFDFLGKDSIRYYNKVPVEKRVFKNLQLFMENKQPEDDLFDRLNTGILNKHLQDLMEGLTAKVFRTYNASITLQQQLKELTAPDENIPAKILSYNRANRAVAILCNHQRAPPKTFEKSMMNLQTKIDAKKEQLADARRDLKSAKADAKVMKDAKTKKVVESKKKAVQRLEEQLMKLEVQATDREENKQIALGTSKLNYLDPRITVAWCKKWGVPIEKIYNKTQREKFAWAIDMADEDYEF
Outline: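 Supercoiled pUC19 plasmid was treated with human topoisomerase I, alone or with compound, and topoisomers were resolved by agarose gel electrophoresis. Poisoning, seen as nicked plasmid, was assessed on ethidium bromide-containing agarose gels at up to 100 μM compound.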

ΔTm [3]: 0.6 °C
SMILES: N#Cc1c(N2CCCC2)c2ccc(N3CCCC3)cc2n2c1nc1ccccc12
IC50 ([1]; read-out: IC50): 12 µM | IC50 ([1]; read-out: pIC50 (converted)): 12 µM | IC50 ([2]; read-out: IC50): 2000 nM | IC50 ([2]; read-out: pIC50 (converted)): 2000 nM | IC50 ([4]; read-out: IC50): 2000 nM | IC50 ([4]; read-out: pIC50 (converted)): 2000 nM | Activity [5]: Active
